Assay outcomes deposited in PubChem by several laboratories.
RAM inhibit: blocks the yeast RAM network. S. cerevisiae dse1pr::URA3 reporter, 5-FOA growth OD615, 2 d; analog-sensitive cbk1-as2 kinase mutant strain. inhibition, % at 50 µM. 190,000 tested, 1.8% active. AID 868;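 active = inhibition above a set limit, 3 SD over mean compound inhibition, cut at about 8.4% in these data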;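 also: inhibition rescues growth on 5-FOA so higher OD means more RAM inhibition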
ABCB1 block: human ABCB1 inhibition, ABCG2 as counter-screen | inhibition, % at 6.6 µM | P08183 | 190,000 tested, 0.067% active | CCRF-Adr cells, JC-1 efflux, flow cytometry; in the data active = inhibition above about 40%;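 also: higher value means more JC-1 retained so stronger ABCB1 efflux block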
ABCG2 block: human ABCG2 inhibition, ABCB1 as counter-screen; Q9UNQ0; IgMXP3 cells, JC-1 efflux, flow cytometry; 190,000 tested, 0.1% active; inhibition, % at 6.6 µM;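 active = inhibition above 80%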
Target sequence (Q9UNQ0 whole entry, looked up): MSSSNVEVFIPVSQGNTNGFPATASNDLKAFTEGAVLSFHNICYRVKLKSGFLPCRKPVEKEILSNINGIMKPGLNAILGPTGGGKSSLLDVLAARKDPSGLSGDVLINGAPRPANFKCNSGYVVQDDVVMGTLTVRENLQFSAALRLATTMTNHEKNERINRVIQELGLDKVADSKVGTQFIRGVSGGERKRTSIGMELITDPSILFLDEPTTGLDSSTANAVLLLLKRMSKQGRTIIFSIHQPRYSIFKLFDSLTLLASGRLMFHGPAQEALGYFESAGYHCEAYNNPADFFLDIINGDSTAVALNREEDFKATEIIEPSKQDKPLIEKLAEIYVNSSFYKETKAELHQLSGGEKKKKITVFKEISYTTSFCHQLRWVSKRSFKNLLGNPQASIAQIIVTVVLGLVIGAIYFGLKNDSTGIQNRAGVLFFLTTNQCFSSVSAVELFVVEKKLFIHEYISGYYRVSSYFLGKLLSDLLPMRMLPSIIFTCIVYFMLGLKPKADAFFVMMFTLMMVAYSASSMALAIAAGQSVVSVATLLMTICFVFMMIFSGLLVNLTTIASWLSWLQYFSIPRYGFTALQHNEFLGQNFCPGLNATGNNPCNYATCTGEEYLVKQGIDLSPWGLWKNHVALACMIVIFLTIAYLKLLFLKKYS
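material = IgMXP3 (ABCG2) plus far-red-tagged CCRF-Adr (ABCB1) cells | amount = 3 million cells/mL, equal mix of both lines | also added = JC-1 transporter substrate | dosing = one concentration, 6.6 µM final | schedule = 10 min at 25 °C | measured by = flow cytometric JC-1 green MFI at 530 nm | read-out basis = percent efflux inhibition, scaled nicardipine 100% to DMSO 0%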
L major viab: reduces viability of Leishmania major promastigotes. inhibition, % at 10 µM. AID 1063. 200,000 tested, 9% active. resazurin fluorescence viability; in the data active = inhibition above about 50%;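 also: promastigotes grown with compound for 44 hours at 28 °C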
WT yeast gro inh: growth inhibition of WT yeast, mitochondrial fusion screen. inhibition, % at 10 µM. mitochondrial fusion phenotypic screen, WT strain. 190,000 tested, 2.1% active; in the data active = inhibition above about 58%; tested in S. cerevisiae
A number is an active result. Compounds with a hit are over-represented: about 12% of the library has one in this group of screens.

How did Cc1sc(NC(=O)c2ccccc2)c(C(c2ccc(Cl)cc2)N2CCN(CCO)CC2)c1C (stereo not drawn) do in these assays?
RAM inhibit: inactive; ABCB1 block: inactive; ABCG2 block: inactive; L major viab: 94.9; WT yeast gro inh: 90.7

Results for O=C(CCNc1ccc(Br)cc1)c1cccc([N+](=O)[O-])c1 ?
RAM inhibit: inactive; ABCB1 block: inactive; ABCG2 block: inactive; L major viab: 88; WT yeast gro inh: inactive

How did CCCn1c(C)cc(C(=O)COC(=O)CN=C2NS(=O)(=O)c3ccccc32)c1C do in these assays?
RAM inhibit: inactive; ABCB1 block: inactive; ABCG2 block: inactive; L major viab: 55; WT yeast gro inh: inactive

What do the screens show for `CCc1cccc(C)c1NC(=S)N(Cc1cccnc1)Cc1ccco1`?
RAM inhibit: inactive; ABCB1 block: inactive; ABCG2 block: inactive; L major viab: inactive; WT yeast gro inh: inactive

How did Clc1cc(Cl)cc(CSc2nnc(-c3sccc3-n3cccc3)o2)c1 do in these assays?
RAM inhibit: inactive; ABCB1 block: inactive; ABCG2 block: inactive; L major viab: inactive; WT yeast gro inh: inactive

Results for CC(=O)c1ccc(OCC(O)CN2CCN(CC(O)COc3ccc(C(C)=O)cc3)CC2)cc1 (stereo not drawn) ?
RAM inhibit: inactive; ABCB1 block: inactive; ABCG2 block: inactive; L major viab: inactive; WT yeast gro inh: inactive

Results for CC(C)(O)C#Cc1ccc(CN2CCN(C3CCCC3)C(CCO)C2)cc1 (stereo not drawn) ?
RAM inhibit: inactive; ABCB1 block: inactive; ABCG2 block: inactive; L major viab: inactive; WT yeast gro inh: inactive

Results for CC(=O)Nc1ccc(SCC(=O)Nc2cc(C)on2)cc1 ?
RAM inhibit: inactive; ABCB1 block: inactive; ABCG2 block: inactive; L major viab: inactive; WT yeast gro inh: inactive

How did Cc1cc2ncn(CC3CC3(Cl)Cl)c2cc1C (stereo not drawn) do in these assays?
RAM inhibit: inactive; ABCB1 block: inactive; ABCG2 block: inactive; L major viab: inactive; WT yeast gro inh: inactive

What do the screens show for `COc1ccc(N(C(=O)/C=C/C(=O)Nc2cc(C)on2)C(C(=O)NC2CCCC2)c2ccccc2C)cc1` (stereo not drawn)?
RAM inhibit: inactive; ABCG2 block: inactive; L major viab: 97; WT yeast gro inh: inactive

Results for S=C(Nc1ccc(Cl)cc1)N1CCN(Cc2ccccc2)CC1 ?
RAM inhibit: inactive; ABCB1 block: inactive; ABCG2 block: inactive; L major viab: inactive; WT yeast gro inh: inactive

What do the screens show for `O=C1C2CC=C(Cl)CC2C(=O)N1CCC[n+]1cccc2ccccc21` (stereo not drawn)?
RAM inhibit: inactive; ABCB1 block: inactive; ABCG2 block: inactive; L major viab: inactive; WT yeast gro inh: inactive

What do the screens show for `COc1ccc(S(=O)(=O)c2nnn(-c3cccc(Cl)c3)c2N)cc1`?
RAM inhibit: inactive; ABCB1 block: inactive; ABCG2 block: inactive; L major viab: inactive; WT yeast gro inh: inactive

Results for COc1cc(OC)nc(Oc2ccccc2C(=O)Oc2ccccc2Cl)n1 ?
RAM inhibit: inactive; ABCB1 block: inactive; ABCG2 block: inactive; L major viab: inactive; WT yeast gro inh: 61.5

Results for CCOC(=O)C1CCN(Cc2ccc(C(=O)OC)cc2)CC1 ?
RAM inhibit: inactive; ABCB1 block: inactive; ABCG2 block: inactive; L major viab: 95.1; WT yeast gro inh: inactive

How did O=C(OC(C(=O)NC1CCCC1)c1cccnc1)C1=Cc2ccccc2OC1 (stereo not drawn) do in these assays?
RAM inhibit: inactive; ABCB1 block: inactive; ABCG2 block: inactive; L major viab: 94; WT yeast gro inh: inactive

What do the screens show for `O=C(O)/C=C\C(=O)NC1CCCCC1`?
RAM inhibit: inactive; ABCB1 block: inactive; ABCG2 block: inactive; L major viab: inactive; WT yeast gro inh: inactive

How did Cc1noc(C)c1S(=O)(=O)N1CCC(C(=O)N2CCN(c3ccccc3Cl)CC2)CC1 do in these assays?
RAM inhibit: inactive; L major viab: 97; WT yeast gro inh: inactive

Results for Cc1onc(-c2ccccc2Cl)c1C(=O)NC(=S)Nc1ccccc1F ?
RAM inhibit: 11; ABCB1 block: inactive; ABCG2 block: inactive; L major viab: inactive; WT yeast gro inh: 70

Results for O=[N+]([O-])c1cccc(C=Nc2cc3c(cc2Br)OCCO3)c1 ?
RAM inhibit: inactive; ABCB1 block: inactive; ABCG2 block: inactive; L major viab: inactive; WT yeast gro inh: inactive

How did Cc1cc(C(=O)COC(=O)C2=NNC(=O)CC2)c(C)n1-c1ccccc1 do in these assays?
RAM inhibit: inactive; ABCB1 block: inactive; ABCG2 block: inactive; L major viab: inactive; WT yeast gro inh: inactive

How did Cc1ccc2nc(NC(=O)C(NS(=O)(=O)c3cccc4nsnc34)C(C)C)sc2c1 (stereo not drawn) do in these assays?
RAM inhibit: inactive; ABCB1 block: inactive; ABCG2 block: inactive; L major viab: 96; WT yeast gro inh: inactive

Results for CCOc1ccc2nc(-c3ccccc3)[nH]c2c1 ?
RAM inhibit: inactive; ABCB1 block: inactive; ABCG2 block: inactive; L major viab: inactive; WT yeast gro inh: inactive

How did Cc1nn(-c2ccccc2)c2c1C1(C(=O)N(C)c3ccccc31)C(C#N)=C(N)O2 (stereo not drawn) do in these assays?
RAM inhibit: 9.8; ABCB1 block: inactive; ABCG2 block: inactive; L major viab: inactive; WT yeast gro inh: inactive

What do the screens show for `CN1CCN(C(=O)CCN2C(=O)/C(=C/c3ccccc3Cl)SC2=S)CC1`?
RAM inhibit: inactive; ABCB1 block: inactive; ABCG2 block: inactive; L major viab: 100; WT yeast gro inh: inactive

How did CN(c1ccccc1)c1nc2ccsc2c(=O)s1 do in these assays?
RAM inhibit: inactive; ABCB1 block: inactive; ABCG2 block: inactive; L major viab: inactive; WT yeast gro inh: inactive

Results for CCOP(=O)(OCC)c1nc(-c2cccc([N+](=O)[O-])c2)oc1N1CCCCC1 ?
RAM inhibit: inactive; ABCB1 block: inactive; ABCG2 block: inactive; L major viab: inactive; WT yeast gro inh: inactive

What do the screens show for `Nc1c(Cl)ncnc1N/N=C/c1ccccn1`?
RAM inhibit: inactive; ABCB1 block: inactive; ABCG2 block: inactive; L major viab: 100.3; WT yeast gro inh: inactive

How did Cc1ccc(C(OCC(C)(C)C[N+](C)(C)C)c2ccccc2)cc1 (stereo not drawn) do in these assays?
RAM inhibit: inactive; ABCB1 block: inactive; ABCG2 block: inactive; L major viab: 100; WT yeast gro inh: inactive

Results for Cn1c(N)c(C(=O)COC(=O)c2ccc(Cl)c(S(=O)(=O)N3CCCCC3)c2)c(=O)n(C)c1=O ?
RAM inhibit: inactive; ABCB1 block: inactive; ABCG2 block: inactive; L major viab: 88; WT yeast gro inh: inactive

What do the screens show for `NC(=O)c1ccccc1N/C=C/C(=O)c1ccc(F)cc1`?
RAM inhibit: inactive; ABCB1 block: inactive; ABCG2 block: inactive; L major viab: inactive; WT yeast gro inh: inactive

Results for O=C(O)c1cc(S(=O)(=O)NCC2CCCO2)ccc1Cl (stereo not drawn) ?
RAM inhibit: inactive; ABCB1 block: inactive; ABCG2 block: inactive; L major viab: inactive; WT yeast gro inh: inactive

What do the screens show for `COc1ccc(CC(=O)N(C)C2CCCCC2)cc1S(=O)(=O)N1CCOCC1`?
RAM inhibit: inactive; ABCB1 block: inactive; ABCG2 block: inactive; L major viab: inactive; WT yeast gro inh: inactive
